ChEMBL document CHEMBL2010713, “Structure-activity relationship of a new series of reversible dual monoacylglycerol lipase/fatty acid amide hydrolase inhibitors” (J Med Chem, 2012)
Calls of active or inactive are those of the source. The rule behind the calls is not given here.

Experiments:
Monoglyceride lipase [1] = target: T1, Monoglyceride lipase (Homo sapiens, UniProt Q99685); assay: Inhibition of human recombinant his-tagged MAGL expressed in Escherichia coli assessed as hydrolysis of 4-nitrophenyl acetate after 20 mins by microplate reader
T1 sequence (Q99685 whole entry): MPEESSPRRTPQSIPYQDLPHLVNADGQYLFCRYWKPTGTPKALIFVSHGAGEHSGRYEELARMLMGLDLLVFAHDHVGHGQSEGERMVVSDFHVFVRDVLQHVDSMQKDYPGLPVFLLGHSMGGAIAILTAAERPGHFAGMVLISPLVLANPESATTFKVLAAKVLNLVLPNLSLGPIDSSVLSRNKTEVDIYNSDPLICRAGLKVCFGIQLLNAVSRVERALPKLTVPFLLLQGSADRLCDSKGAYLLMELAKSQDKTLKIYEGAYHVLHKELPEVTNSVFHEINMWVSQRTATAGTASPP

[2] = target: T2, Monoglyceride lipase (Homo sapiens) (UniProt Q99685); assay: Inhibition of human recombinant his-tagged MAGL expressed in Escherichia coli assessed as hydrolysis of 4-nitrophenyl acetate at 10 uM after 20 mins by microplate reader
T2 sequence (whole entry): T1 sequence (Q99685 whole entry)

[3] = target: T3, Fatty-acid amide hydrolase 1 (Rattus norvegicus) (UniProt P97612); assay: Inhibition of rat brain membrane FAAH assessed as [3H]-anandamide hydrolysis at 100 uM after 10 mins by liquid scintillation spectroscopy
T3 sequence (whole entry): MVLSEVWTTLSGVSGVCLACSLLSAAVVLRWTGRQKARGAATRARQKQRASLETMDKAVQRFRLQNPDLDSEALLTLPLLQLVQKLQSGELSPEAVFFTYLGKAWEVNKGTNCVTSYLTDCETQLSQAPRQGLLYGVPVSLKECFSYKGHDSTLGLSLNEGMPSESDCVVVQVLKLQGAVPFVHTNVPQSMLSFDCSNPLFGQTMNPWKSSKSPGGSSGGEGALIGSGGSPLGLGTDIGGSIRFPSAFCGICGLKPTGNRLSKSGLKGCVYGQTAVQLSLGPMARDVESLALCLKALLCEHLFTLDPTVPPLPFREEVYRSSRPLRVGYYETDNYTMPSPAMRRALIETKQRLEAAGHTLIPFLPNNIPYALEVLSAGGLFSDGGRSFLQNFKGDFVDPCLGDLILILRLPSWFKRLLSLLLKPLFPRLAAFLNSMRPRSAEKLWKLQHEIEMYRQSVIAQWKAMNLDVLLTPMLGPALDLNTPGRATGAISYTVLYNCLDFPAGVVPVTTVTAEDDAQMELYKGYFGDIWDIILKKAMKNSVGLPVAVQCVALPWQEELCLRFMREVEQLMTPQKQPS
Outline: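 Membrane fraction of rat cerebella (100000g pellet resuspended in 50 mM sodium phosphate pH 8.0), diluted in 10 mM Tris-HCl, 1 mM EDTA, pH 7.2, for initial-rate conditions. [3H]-anandamide, ethanolamine-labelled, final 0.5 μM, with fatty acid-free BSA. Aqueous-phase tritium measured by liquid scintillation; blanks lacked enzyme; activity as percent of solvent-carrier control. Highest concentration 100 μM; 3–10 independent experiments.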

[4] = target: T4, Monoglyceride lipase (Rattus norvegicus) (UniProt Q8R431); assay: Inhibition of rat brain cytosolic MAGL assessed as [3H]-2-arachidonoyl glycerol hydrolysis at 100 uM after 10 mins by liquid scintillation spectroscopy
T4 sequence (whole entry): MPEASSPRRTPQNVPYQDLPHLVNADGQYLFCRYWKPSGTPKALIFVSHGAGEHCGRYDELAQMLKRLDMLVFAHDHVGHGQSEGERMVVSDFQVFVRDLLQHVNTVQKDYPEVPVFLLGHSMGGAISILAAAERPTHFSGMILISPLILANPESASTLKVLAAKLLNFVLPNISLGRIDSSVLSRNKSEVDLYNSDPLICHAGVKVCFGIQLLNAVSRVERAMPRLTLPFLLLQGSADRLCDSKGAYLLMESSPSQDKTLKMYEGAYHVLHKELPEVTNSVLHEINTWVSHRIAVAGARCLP

[5] = target: T4, Monoglyceride lipase (Rattus norvegicus); assay: Irreversible inhibition of rat brain cytosolic MAGL assessed as […] at 3 to 10 uM preincubated for 60 mins by liquid scintillation
[6] = target: T4, Monoglyceride lipase (Rattus norvegicus); assay: Irreversible inhibition of rat brain cytosolic MAGL assessed as […] at 0.1 to 1 uM preincubated for 60 mins by liquid scintillation
[7] = target: T4, Monoglyceride lipase (Rattus norvegicus); assay: Irreversible inhibition of rat brain cytosolic MAGL assessed as [3H]-2-arachidonoyl glycerol hydrolysis at 3 uM preincubated for 60 mins measured after dilution by liquid scintillation
[8] = target: T4, Monoglyceride lipase (Rattus norvegicus); assay: Irreversible inhibition of rat brain cytosolic MAGL assessed as [3H]-2-arachidonoyl glycerol hydrolysis at 3 uM preincubated for 60 mins followed by […] compound treated after dilution by liquid scintillation
[9] = target: T4, Monoglyceride lipase (Rattus norvegicus); assay: Irreversible inhibition of rat brain cytosolic MAGL assessed as [3H]-anandamide hydrolysis at 3 uM preincubated for 60 mins measured after dilution by liquid scintillation
[10] = target: T4, Monoglyceride lipase (Rattus norvegicus); assay: Irreversible inhibition of rat brain cytosolic MAGL assessed as [3H]-anandamide hydrolysis at 3 uM preincubated for 60 mins followed by […] compound treated after dilution by liquid scintillation
Monoglyceride lipase [11] = target: T1, Monoglyceride lipase; assay: Non-competitive inhibition of human recombinant MAGL assessed as 7-hydroxycoumarin level using umbelliferyl arachidonate as substrate by luminescence spectrophotometer
[12] = target: Fatty-acid amide hydrolase 1 (Rattus norvegicus) (UniProt P97612); assay: Inhibition of rat brain membrane FAAH assessed as [3H]-anandamide hydrolysis after 10 mins by liquid scintillation spectroscopy
[13] = target: Monoglyceride lipase (Rattus norvegicus) (UniProt Q8R431); assay: Inhibition of rat brain cytosolic MAGL assessed as [3H]-2-oleoylglycerol hydrolysis after 10 mins by liquid scintillation spectroscopy
[14] = target: Monoglyceride lipase (Rattus norvegicus) (UniProt Q8R431); assay: Inhibition of rat brain cytosolic MAGL assessed as [3H]-2-oleoylglycerol hydrolysis at 100 uM after 10 mins by liquid scintillation spectroscopy; conditions: Cytosol
[15] = target: T4, Monoglyceride lipase (Rattus norvegicus); assay: Irreversible inhibition of rat brain cytosolic MAGL assessed as [3H]-2-arachidonoyl glycerol hydrolysis at 0.1 uM preincubated for 60 mins by liquid scintillation
[16] = target: T4, Monoglyceride lipase (Rattus norvegicus); conditions: 10 uM
[17] = target: T4, Monoglyceride lipase (Rattus norvegicus); conditions: 10 uM; remark: listed apart in the source
[18] = target: T4, Monoglyceride lipase (Rattus norvegicus); conditions: 10 uM; remark: listed apart in the source
[19] = target: T4, Monoglyceride lipase (Rattus norvegicus); conditions: 10 uM; remark: listed apart in the source
[20] = target: T2, Monoglyceride lipase (Homo sapiens)

SMILES	IC50 (Monoglyceride lipase [1]) [µM]	inhibition [2] [%]	other results
O=C(CCCCCc1ccc(-c2ccccc2)cc1)OC[C@H]1CO1	> 10	33	Imax [3]: 91%
O=C(CCCCCc1ccc(-c2ccccc2)cc1)OC[C@@H]1CO1	> 10	45	Imax [3]: 92%; Imax [4]: > 95%
O=C(Cc1ccc(Cc2ccccc2)cc1)OC[C@H]1CO1	2.4		inhibition [5]: inactive; inhibition [6]: inactive; inhibition [7]: inactive; inhibition [8]: inactive; inhibition [9]: inactive; inhibition [10]: inactive; Ki (Monoglyceride lipase [11]): 40 µM
O=C(CCCCCc1ccc(-c2ccccc2)cc1)OC(CO)CO	7.5		
O=C(Cc1ccc(Cc2ccccc2)cc1)OC(CO)CO		< 10	IC50 [12]: 0.7 µM; IC50 [13]: > 100 µM; inhibition [14]: 49%
CCCCC/C=C\C/C=C\C/C=C\C/C=C\CCCC(=O)OCC1CCCCO1 (stereo not given)			IC50 [13]: 5.6 µM
O=C(Cc1ccc(Cc2ccccc2)cc1)OC[C@@H]1CO1		< 10	
O=C(Oc1ccc([N+](=O)[O-])cc1)N1CCC(C(O)(c2ccc3c(c2)OCO3)c2ccc3c(c2)OCO3)CC1			inhibition [15]: Active
O=C(/C=C/c1ccc(-c2ccccc2)cc1)OCC1CO1 (racemic)	5.1		Imax [4]: 73%
O=C(CCc1ccc(-c2ccccc2)cc1)OCC1CO1 (racemic)	> 10	22	
O=C(CCCc1ccc(-c2ccccc2)cc1)OCC1CO1 (racemic)	1.8		Imax [2]: 86%
O=C(CCCCc1ccc(-c2ccccc2)cc1)OCC1CO1 (racemic)	6.6		Imax [3]: 87%; IC50 [12]: 4.6 µM; IC50 [13]: 2.6 µM
O=C(CCCCCc1ccc(-c2ccccc2)cc1)OCC1CO1 (racemic)	4.1		Imax [3]: 89%; inhibition [5]: inactive; inhibition [6]: inactive; inhibition [16]: Active; inhibition [17]: Active; inhibition [18]: Active; inhibition [19]: Active; Kic [20]: 8 µM
O=C(CCCCCCc1ccc(-c2ccccc2)cc1)OCC1CO1 (racemic)	> 10	11	
O=C(Cc1ccc(-c2ccccc2)cc1)OCC1CCCCO1 (racemic)	> 10	21	
O=C(CCc1ccc(-c2ccccc2)cc1)OCC1CCCCO1 (racemic)	1.6		Imax [2]: 67%

SMILES	IC50 (Monoglyceride lipase [1]) [µM]	inhibition [2] [%]	other results
O=C(CCCc1ccc(-c2ccccc2)cc1)OCC1CCCCO1 (racemic)	> 10	34	
O=C(CCCCc1ccc(-c2ccccc2)cc1)OCC1CCCCO1 (racemic)	12		
O=C(CCCCCc1ccc(-c2ccccc2)cc1)OCC1CCCCO1 (racemic)	> 10	33	
O=C(CCCCCCc1ccc(-c2ccccc2)cc1)OCC1CCCCO1 (racemic)	> 10	37	Imax [4]: 83%
O=C(/C=C/c1ccc(-c2ccccc2)cc1)OCC1CCCCO1 (racemic)	0.76		Imax [2]: 90%; inhibition [4]: 37%
O=C(C/C=C/c1ccc(-c2ccccc2)cc1)OCC1CCCCO1 (racemic)	> 10	12	
O=C(/C=C/Cc1ccc(-c2ccccc2)cc1)OCC1CCCCO1 (racemic)	> 10	49	
O=C(Cc1ccc(Cc2ccccc2)cc1)OCC1CO1 (racemic)	16		
O=C(CCCc1ccc(Cc2ccccc2)cc1)OCC1CO1 (racemic)	> 10	29	
O=C(Cc1ccc(Cc2ccccc2)cc1)OCC1CCCCO1 (racemic)		< 10	Imax [4]: 96%; IC50 [12]: 6.8 µM; IC50 [13]: > 100 µM; inhibition [14]: 25%
O=C(CCCc1ccc(Cc2ccccc2)cc1)OCC1CCCCO1 (racemic)	> 10	14	Imax [4]: 72%
O=C(CCc1ccc(Cc2ccccc2)cc1)OCC1CCCCO1 (racemic)		< 10	
O=C(CCc1ccc(Cc2ccccc2)cc1)OCC1CO1 (racemic)		< 10	Imax [3]: 72%
O=C(Cc1ccc(-c2ccccc2)cc1)OCC1CO1 (racemic)		< 10	
O=C(OCC1CCCCO1)c1ccc(CCc2ccccc2)cc1 (racemic)		< 10	
O=C(OCC1CO1)c1ccc(CCc2ccccc2)cc1 (racemic)		< 10	
